# High-throughput results as filed in PubChem.
# This is a sample that favours compounds with a hit; in the whole collection about 2.1% have one here.
# MC4R antag cAMP: human MC4R antagonism in cAMP assay; MC4R-expressing cells, MTII-stimulated cAMP, LANCE TR-FRET; 360,000 tested, 0.48% active; AID 540295; inhibition, % at 6.5 µM; P32245;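 active = inhibition above its plate's cutoff, the mean of tested wells on that plate plus 3 SD, cut at about 29% in these data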
# Target sequence (P32245 whole entry, looked up): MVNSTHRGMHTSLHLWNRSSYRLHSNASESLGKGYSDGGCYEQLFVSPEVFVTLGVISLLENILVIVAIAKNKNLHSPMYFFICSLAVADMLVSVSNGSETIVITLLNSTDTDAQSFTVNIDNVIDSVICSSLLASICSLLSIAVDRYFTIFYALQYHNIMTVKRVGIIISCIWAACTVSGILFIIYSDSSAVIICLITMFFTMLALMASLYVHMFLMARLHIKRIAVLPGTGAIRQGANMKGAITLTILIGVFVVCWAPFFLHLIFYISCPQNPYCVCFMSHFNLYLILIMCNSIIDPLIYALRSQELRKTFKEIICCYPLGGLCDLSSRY
#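 Material: human MC4R-expressing U2OS cells. Probe or stimulus: Melanotan II challenge. Dosing: 6.5 µM single dose. Times: 30-min compound, 1-h challenge, 1-h detection, room temperature. Technique: TR-FRET with Eu-cAMP and labeled anti-cAMP, 671 nm. Replication: singlicate.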
# MC4R barr agon: agonists of human melanocortin 4 receptor (MC4R) beta-arrestin. AID 540308. U2OS MC4R beta-arrestin complementation, luminescence; percent of melanotan II response, DMSO zero. P32245. 360,000 tested, 0.98% active. activation, % at 8.9 µM;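 active = activation above a per-plate cutoff, the mean activation of sample wells on that plate plus 3 SD, cut at about 8% in these data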
# CFTR F508del cor: CFTR F508del correction in bronchial cells; CFBE cells, YFP halide quenching; stimulated with forskolin plus potentiator P3; % fluorescence drop versus neutral controls; activity (quench increase), % at 7.58 µM; 350,000 tested, 0.36% active;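 active = mean added fluorescence quench of at least 8% versus neutral control, with both replicates also reaching 8%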;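 note: cells transiently co-express mutant CFTR-F508del with the halide-sensitive YFP; corrector assay measuring rescue of mutant channel to the surface after 24 h compound exposure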
# SMARCA2 act: SMARCA2 function activation, primary screen; AID 652017; MG213 cells, MMTV-luciferase reporter, dexamethasone, overnight; activation, % at 9.1 µM; 370,000 tested, 1% active; in the data active = activation above about 7.8%
# cAMP nonselect: counter-screen for MC4R antagonists: nonselective cAMP signaling inhibitors; shares compounds with MC4R antag cAMP; parental U2OS, forskolin cAMP, LANCE TR-FRET; inhibition, % at 6.5 µM; 1,600 tested, 26% active; AID 602193;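 active = mean inhibition over triplicates above the low-control well mean plus 3 SD, set per campaign, cut at about 13% in these data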;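 note: signal is single emission at 671 nm which falls as cellular cAMP rises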
# MC4R antag conf: human MC4R cAMP antagonism confirmation. shares compounds with MC4R antag cAMP. MC4R-expressing cells, MTII-stimulated cAMP, TR-FRET. inhibition, % at 6.5 µM. 1,600 tested, 27% active; in the data active = inhibition above about 29%
# Hits are given with their value; i = inactive; nt = not tested or not shown.
SMILES,MC4R antag cAMP,MC4R barr agon,CFTR F508del cor,SMARCA2 act,cAMP nonselect,MC4R antag conf
O=C1C(SCCO)=C(SCCO)C(=O)c2ccccc21,97,i,10,i,102,143
COc1ccc(S(=O)(=O)Nc2ccc3c(c2)C(=O)N([C@@H](C)CO)C[C@H](C)[C@H](CN(C)C(=O)Cc2ccccc2)OCCCC[C@@H](C)O3)cc1,nt,nt,i,nt,nt,nt
Cn1c(=O)c2c(nc(Sc3n[nH]c(N)n3)n2Cc2ccccc2Cl)n(C)c1=O,29,i,nt,i,i,i
COC(=O)COc1ccc(NS(=O)(=O)c2cccc([N+](=O)[O-])c2)cc1,31,i,i,i,22,43
N=c1n(CCN2CCOCC2)c2ccccc2n1CC(=O)c1ccc(Cl)c(Cl)c1,i,i,nt,i,nt,nt
Cc1nc2ccc(NC(=O)c3ccc(S(=O)(=O)N(C)c4ccccc4)cc3)cc2s1,30,i,nt,i,27,i
C[C@H]1CCCCO[C@H](CN(C)CC2CCCCC2)[C@@H](C)CN([C@@H](C)CO)C(=O)c2cc(NS(=O)(=O)c3ccc(F)cc3)ccc2O1,nt,nt,i,nt,nt,nt
CCOC(=O)c1c(-c2ccccc2)csc1NC(=O)COc1ccc2c(C)cc(=O)oc2c1,30,i,nt,i,i,i
C/C(=N\NC(=O)c1ccc(NS(=O)(=O)c2cccs2)cc1)c1cccs1,i,i,i,i,nt,nt
COc1cc(/C=C/C(=O)NC(=O)c2ccccc2O)ccc1O,i,i,i,i,nt,nt
CCOC(=O)c1ccc(NC(=S)Nc2cccc(N)n2)cc1,i,i,i,i,nt,nt
CC1CCN(c2nc(/C=C/c3ccccc3)nc3ccccc23)CC1,i,i,i,i,nt,nt
COc1ccccc1C(=O)NC(CCSC)C(=O)OCC(=O)N1CCCC1=O (configuration not stated),29,i,i,i,17,42
O=C(NCc1ccco1)c1cc(-c2cccc(Cl)c2)on1,i,i,nt,i,nt,nt
O=C(C[C@H]1C=C[C@@H](NS(=O)(=O)c2ccccc2)[C@@H](CO)O1)N1CCN(c2ccccc2)CC1,nt,nt,i,nt,nt,nt
Cc1noc(C)c1COC(=O)c1cnc(Cl)c(Cl)c1,30,i,i,i,i,33
O=C(Cc1cccc2ccccc12)N/N=C/c1ccncc1,i,i,i,i,nt,nt
Cc1noc(C)c1COC(=O)/C=C/c1ccc(Cl)cc1,31,i,i,i,i,i
C[C@H](CO)N1C[C@H](C)[C@H](CN(C)C(=O)Oc2ccccc2)OCc2cn(nn2)CCCC1=O,nt,nt,i,nt,nt,nt
COc1ccc(CNCCC(c2ccc(OC(C)C)cc2)c2ccccc2OC)cc1OC (configuration not stated),i,i,i,i,nt,nt
COc1ccc(CN(C)C[C@@H]2OCCCC[C@H](C)Oc3ccc(NC(=O)Nc4ccc(OC)cc4)cc3C(=O)N([C@@H](C)CO)C[C@@H]2C)cc1,nt,nt,i,nt,nt,nt
O=C(OCC(=O)N1CCCC1=O)c1ncc(Cl)c(Cl)c1Cl,31,i,i,i,i,i
c1ccc(Cn2c(CNc3nc4ccccc4n3CCN3CCCCC3)nc3ccccc32)cc1,29,i,nt,i,i,i
O=C(CCC(=O)c1ccc(F)cc1)OC1CCOC1=O (configuration not stated),33,i,nt,i,21,37
C=CCSc1nc2c(N)ncnc2n1C1OC(CO)C(O)C1O (configuration not stated),31,i,i,i,i,i
SMILES,MC4R antag cAMP,MC4R barr agon,CFTR F508del cor,SMARCA2 act,cAMP nonselect,MC4R antag conf
O=C1OCCC1Sc1nc2ccccc2n1-c1ccccc1 (configuration not stated),i,i,nt,i,nt,nt
CCCCNC(=O)CCC(=O)Nc1ccc2nc(N3CCOCC3)cc(C)c2c1,i,i,nt,i,nt,nt
COc1cccc(C(=O)Nc2ccc3c(c2)C(=O)N(C)[C@H]2CC[C@H](CC(=O)NCC(F)(F)F)O[C@@H]2CO3)c1,nt,nt,i,nt,nt,nt
COc1cccc(C(c2sc3nc(C)nn3c2O)N2CCc3ccccc3C2)c1 (configuration not stated),33,i,i,i,i,i
Cn1c(=O)c2c(nc(Sc3ncccn3)n2Cc2ccccc2Cl)n(C)c1=O,i,i,i,i,nt,nt
CN1C[C@H]2[C@@H](c3ccccc31)[C@@H](CO)N2C(=O)Nc1ccc(F)cc1,nt,nt,i,nt,nt,nt
O=C(C[C@H]1C=C[C@@H](NC(=O)Nc2ccc3c(c2)OCO3)[C@H](CO)O1)NCc1ccccc1,nt,nt,i,nt,nt,nt
NS(=O)(=O)c1ccc(NC(=O)COC(=O)c2ncc(Cl)c(Cl)c2Cl)cc1,32,i,nt,i,i,29
Cc1noc(C)c1NC(=O)N(C)C[C@@H]1Oc2ccc(NC(=O)CCC(F)(F)F)cc2CC(=O)N([C@@H](C)CO)C[C@H]1C,nt,nt,i,nt,nt,nt
OCCN1CCN(c2cc(-c3ccccc3)c3ccccc3n2)CC1,41,i,nt,i,i,i
COC(=O)C(CC(C)C)NC(=O)/C=C/c1ccc(Cl)cc1 (configuration not stated),35,i,nt,i,i,i
CCOc1ccc(-n2nc3c(=S)[nH]nc(C)c3c2C)cc1,92,i,nt,i,55,107
O=C1OCCC1Sc1nnc(-c2ccc(F)cc2)n1Cc1ccccc1 (configuration not stated),32,i,nt,i,26,32
O=S(=O)(c1ccc(F)cc1)N1CCN(c2nc(-c3cccnc3)nc3ccccc23)CC1,30,i,i,i,i,i
C/C=C/c1ccc2c(c1)O[C@H](CN(C)C(=O)c1cnccn1)[C@@H](C)CN([C@@H](C)CO)S2(=O)=O,nt,nt,i,nt,nt,nt
COC(=O)CSc1[nH]c2ccc(F)cc2c1[N+](=O)[O-],34,i,i,i,i,i
O=C(Nc1ccccc1)NN(C(=O)CCl)c1ccccc1,i,i,i,i,nt,nt
Cc1ccccc1C(=O)Nc1cccc(NC(=O)c2ccccc2[N+](=O)[O-])c1,i,i,i,i,nt,nt
COc1ccc(N(C(=O)Cc2cccs2)C(C(=O)NC2CCCC2)c2ccncc2)cc1OC (configuration not stated),i,i,i,i,nt,nt
COc1ccc(C2CC2/C(=N/O)c2ccccn2)cc1 (configuration not stated),i,i,i,i,nt,nt
COCC(=O)N1[C@@H](CO)[C@@H](c2ccccc2)C12CN(C(=O)NC1CCCCC1)C2,nt,nt,i,nt,nt,nt
O=S(=O)(NCC1CCCO1)c1cnc(Cl)c(Br)c1 (configuration not stated),29,i,i,i,19,43
NS(=O)(=O)c1c(Sc2ccccc2C(=O)O)ccc2ccccc12,37,i,i,i,17,38
O=C(CSc1n[nH]c(-c2ccccc2O)n1)N1CCOCC1,30,i,nt,i,i,i
O=C(CNc1ccc(F)cc1)N/N=C1\CCCc2ccccc21,30,i,i,i,i,i
COc1ccc(NC(=S)N2CCN(C(c3ccccc3)c3ccccc3)CC2)cc1OC,29,i,nt,i,i,i
CCOC(=O)c1c(-c2ccc(C)o2)csc1NC(=O)COC(=O)c1cccs1,31,i,nt,i,i,i
CCCNC(=O)Nc1ccc2c(c1)C(=O)N(C)C[C@H](OC)[C@H](C)CN(C(=O)c1ccccc1F)[C@H](C)CO2,nt,nt,i,nt,nt,nt
